pEC50, pKi: −log10 of the molar value. Calls of active or inactive are those of the source. No cut-off for these calls is given here.
Assays:
[1] = Displacement of [3H]DTG from sigma 2 receptor in guinea pig brain membranes after 120 mins; assay type: cell membranes, Cavia porcellus, Membrane
[2] = Binding affinity to dopamine D4.2 receptor
[3] = target: D(2) dopamine receptor (Rattus norvegicus) (UniProt P61169); assay: Binding affinity to dopamine D2 receptor in rat striatum; assay type: tissue-based
D(2) dopamine receptor (Rattus norvegicus), sequence (P61169 whole entry): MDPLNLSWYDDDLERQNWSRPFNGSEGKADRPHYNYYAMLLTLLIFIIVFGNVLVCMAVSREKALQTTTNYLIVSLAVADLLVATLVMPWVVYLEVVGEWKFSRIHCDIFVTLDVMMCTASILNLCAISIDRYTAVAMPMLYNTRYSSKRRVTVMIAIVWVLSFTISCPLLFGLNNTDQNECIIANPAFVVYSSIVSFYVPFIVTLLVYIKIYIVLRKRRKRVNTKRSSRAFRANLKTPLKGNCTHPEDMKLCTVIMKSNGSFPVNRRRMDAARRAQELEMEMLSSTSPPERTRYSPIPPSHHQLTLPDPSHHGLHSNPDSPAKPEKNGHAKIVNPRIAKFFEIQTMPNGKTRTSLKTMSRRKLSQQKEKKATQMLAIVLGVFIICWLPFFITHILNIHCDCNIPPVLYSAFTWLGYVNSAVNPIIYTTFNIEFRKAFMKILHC

[4] = target: Mu-type opioid receptor (Rattus norvegicus) (UniProt P33535); assay: Displacement of [3H]naloxone from mu opioid receptor in rat brain membranes; assay type: cell membranes
Mu-type opioid receptor (Rattus norvegicus), sequence (P33535 whole entry): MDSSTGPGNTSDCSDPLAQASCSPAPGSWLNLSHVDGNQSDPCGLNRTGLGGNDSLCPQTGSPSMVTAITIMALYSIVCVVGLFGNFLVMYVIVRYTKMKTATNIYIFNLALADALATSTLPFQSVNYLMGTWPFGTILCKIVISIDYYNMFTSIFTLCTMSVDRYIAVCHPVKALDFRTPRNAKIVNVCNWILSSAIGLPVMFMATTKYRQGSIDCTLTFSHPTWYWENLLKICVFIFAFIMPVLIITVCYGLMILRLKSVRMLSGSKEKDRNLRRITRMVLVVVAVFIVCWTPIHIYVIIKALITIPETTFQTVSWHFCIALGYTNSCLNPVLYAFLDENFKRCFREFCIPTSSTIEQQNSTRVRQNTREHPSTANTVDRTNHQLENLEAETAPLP

[5] = target: Sigma non-opioid intracellular receptor 1 (Cavia porcellus, UniProt Q60492); assay: Displacement of [3H]-(+)-pentazocine from sigma 1 receptor in guinea pig brain membranes after 150 mins; assay type: cell membranes, Membrane
Sigma non-opioid intracellular receptor 1, sequence (Q60492 whole entry): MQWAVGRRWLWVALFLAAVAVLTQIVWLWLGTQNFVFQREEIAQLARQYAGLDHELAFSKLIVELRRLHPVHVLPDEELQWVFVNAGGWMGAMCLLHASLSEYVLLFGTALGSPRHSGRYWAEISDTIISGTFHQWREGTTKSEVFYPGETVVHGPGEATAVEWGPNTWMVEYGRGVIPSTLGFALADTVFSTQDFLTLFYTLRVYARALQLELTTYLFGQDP

[6] = target: 5-hydroxytryptamine receptor 2A (Rattus norvegicus) (UniProt P14842); assay: Binding affinity to 5-HT2A receptor in rat cortex; assay type: tissue-based
5-hydroxytryptamine receptor 2A (Rattus norvegicus), sequence (P14842 whole entry): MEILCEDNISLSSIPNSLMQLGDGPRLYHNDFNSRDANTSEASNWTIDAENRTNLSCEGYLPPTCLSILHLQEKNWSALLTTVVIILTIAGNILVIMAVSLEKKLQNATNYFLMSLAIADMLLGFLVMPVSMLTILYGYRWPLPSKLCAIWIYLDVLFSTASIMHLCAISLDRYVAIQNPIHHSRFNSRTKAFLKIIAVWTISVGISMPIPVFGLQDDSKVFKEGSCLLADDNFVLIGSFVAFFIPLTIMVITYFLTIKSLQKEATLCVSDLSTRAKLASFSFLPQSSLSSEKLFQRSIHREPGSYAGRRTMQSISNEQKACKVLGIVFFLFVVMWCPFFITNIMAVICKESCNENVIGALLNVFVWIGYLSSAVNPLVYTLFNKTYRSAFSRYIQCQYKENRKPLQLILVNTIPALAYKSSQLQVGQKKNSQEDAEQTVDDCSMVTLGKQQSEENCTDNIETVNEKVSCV

Cavia porcellus = species on record: Cavia porcellus; assay: Selectivity ratio of Ki for sigma 1 receptor in guinea pig brain membranes to Ki for sigma 2 receptor in guinea pig brain membranes; assay type: cell membranes
[7] = target: Sigma non-opioid intracellular receptor 1 (Cavia porcellus) (UniProt Q60492); assay: Displacement of [3H]-(+)-pentazocine from sigma 1 receptor in guinea pig brain membranes after 150 mins in presence of 1 mM to 250 uM of phenytoin; assay type: cell membranes; conditions: Membrane
Sigma non-opioid intracellular receptor 1 (Cavia porcellus), sequence (Q60492 whole entry): as the sequence (Q60492 whole entry) above
Method in brief: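 Guinea pig brain [3H](+)-pentazocine competition binding run without phenytoin and with 250 μM or 1 mM phenytoin. Ki ratios (control/with phenytoin) computed. Hill analysis of competition curves. Cocaine served as the putative σ1 agonist control.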

Rattus norvegicus [8] = assay: Antinociceptive activity in Sprague-Dawley rat assessed as mean AUC of thermal-stimulus induced tail flick latency for 60 mins at 1 mg/kg, sc; assay type: functional, organism-based; design: dose 1 mg/kg
Method in brief: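 Rats given test compound 1 mg/kg sc alone. Tail flick latency to thermal stimulation, expressed as percent change from basal, tracked over a 60 min window. Summarised as mean area under the curve (MAUC) after the last injection. Compared against saline-treated rats, n = 8–10 per group, mean ± SD, significance at p < 0.05.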

[9] = target: Adrenergic receptor alpha-1 (Rattus norvegicus) (UniProt P15823+P23944+P43140); assay: Binding affinity to adrenergic alpha1 receptor in rat cortex
[10] = target: D(1A) dopamine receptor (Rattus norvegicus) (UniProt P18901); assay: Binding affinity to dopamine D1 receptor in rat striatum; assay type: tissue-based
D(1A) dopamine receptor (Rattus norvegicus), sequence (P18901 whole entry): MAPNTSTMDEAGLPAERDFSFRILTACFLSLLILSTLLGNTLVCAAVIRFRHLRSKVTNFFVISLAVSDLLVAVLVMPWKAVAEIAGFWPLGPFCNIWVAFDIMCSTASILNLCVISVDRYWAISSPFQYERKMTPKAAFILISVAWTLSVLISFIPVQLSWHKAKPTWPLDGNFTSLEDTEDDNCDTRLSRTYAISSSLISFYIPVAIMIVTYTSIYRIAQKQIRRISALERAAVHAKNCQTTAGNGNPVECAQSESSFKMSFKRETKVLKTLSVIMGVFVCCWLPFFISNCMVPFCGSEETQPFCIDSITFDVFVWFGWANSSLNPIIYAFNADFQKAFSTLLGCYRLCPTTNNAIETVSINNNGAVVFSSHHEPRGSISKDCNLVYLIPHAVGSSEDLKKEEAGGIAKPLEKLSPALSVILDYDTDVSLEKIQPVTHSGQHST

[11] = target: D(3) dopamine receptor (Rattus norvegicus) (UniProt P19020); assay: Binding affinity to dopamine D3 receptor in rat olfactory tubercle; assay type: tissue-based
D(3) dopamine receptor (Rattus norvegicus), sequence (P19020 whole entry): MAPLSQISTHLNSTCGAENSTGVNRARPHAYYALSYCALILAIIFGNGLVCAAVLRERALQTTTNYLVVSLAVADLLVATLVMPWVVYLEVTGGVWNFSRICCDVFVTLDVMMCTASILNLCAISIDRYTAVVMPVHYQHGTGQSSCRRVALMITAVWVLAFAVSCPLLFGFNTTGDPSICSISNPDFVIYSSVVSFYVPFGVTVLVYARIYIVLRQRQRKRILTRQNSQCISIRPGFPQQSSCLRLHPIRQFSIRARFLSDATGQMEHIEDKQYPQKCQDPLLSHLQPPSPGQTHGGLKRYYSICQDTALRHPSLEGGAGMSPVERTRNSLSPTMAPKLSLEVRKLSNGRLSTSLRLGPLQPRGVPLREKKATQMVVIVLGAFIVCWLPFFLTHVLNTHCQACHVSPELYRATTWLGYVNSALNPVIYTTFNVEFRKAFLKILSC

Rattus norvegicus [12] = assay: Potentiation of (-)-U50488H-induced antinociceptive activity in Sprague-Dawley rat assessed as mean AUC of thermal-stimulus induced tail flick latency for 60 mins at 1 mg/kg, sc treated 45 mins before (-)-U50488H challenge; assay type: functional; conditions: route subcutaneous
Method in brief: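 Rats were pretreated sc with test compound at 1 mg/kg 45 min before the κ agonist (−)-U50,488H at 5 mg/kg sc. Thermal-stimulus tail flick latency was taken as percent change from basal over 60 min and summarised as MAUC after the last injection. Groups were compared with saline- and U50,488H-only groups, n = 8–10, mean ± SD, p < 0.05.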

PC-3 = assay: Antiproliferative activity against human PC3 cells at 100 uM after 48 hrs; assay type: functional, cell-based
Method in brief: (§1)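 LNCaP (hormone-sensitive) and PC3 (hormone-refractory) prostate tumour cells exposed to 100 μM compound for 48 h; antiproliferative effect measured. Haloperidol and haloperidol metabolite II run as references.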

[13] = Agonist activity at sigma 2 receptor in guinea pig longitudinal muscle/myenteric plexus assessed as inhibition of electrically-induced contraction; assay type: functional; conditions: Cavia porcellus
Method in brief: (§2)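 Guinea pig ileum preparation with sigma-1 receptors desensitized. Electrically evoked contractions recorded in an isolated organ bath; a dose-response curve was built from the inhibition of the evoked contractions.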

LNCaP = assay: Antiproliferative activity against human LNCAP cells at 100 uM after 48 hrs; assay type: functional, cell-based; method in brief: as §1
[14] = Partial agonist activity at sigma 2 receptor in guinea pig longitudinal muscle/myenteric plexus assessed as inhibition of electrically-induced contraction; assay type: functional, Cavia porcellus; method in brief: as §2

Compound	pKi [1]	pKi [5]	Ratio Ki (Cavia porcellus)	further results
Cc1ccccc1NC(=N)Nc1ccccc1C [DITOLYLGUANIDINE]	7.64	–	–	–
COC(=O)[C@@]1(c2ccccc2)C[C@H]1CN1CCC(O)(c2ccccc2)CC1	6.24	8.15	81.4	Activity [2]: Active; Activity [3]: Active; Activity [4]: Active; Activity [6]: Active; inhibition [7]: Active; Activity (Rattus norvegicus [8]): inactive; Activity [9]: Active; Activity [10]: Active; Activity [11]: Active; Activity (Rattus norvegicus [12]): 118.2%
COC(=O)[C@]1(c2ccccc2)C[C@@H]1CN1CCC(O)(c2ccccc2)CC1	7.55	8.30	5.6	–
COC(=O)[C@H]1[C@@H](OC(=O)c2ccccc2)C[C@@H]2CC[C@H]1N2C	–	–	–	inhibition [7]: inactive
COC(=O)[C@]1(c2ccccc2)C[C@@H]1CN1CCC(O)(c2ccc(Cl)cc2)CC1	7.66	8.40	–	inhibition [7]: Active
COC(=O)[C@@]1(c2ccccc2)C[C@H]1CN1C2C=C(c3ccc(Cl)cc3)CC1CC2 (mixture of isomers)	6.25	6.70	2.8	–
COC(=O)[C@]1(c2ccccc2)C[C@@H]1CN1C2C=C(c3ccc(Cl)cc3)CC1CC2 (mixture of isomers)	6.03	6.40	2.4	–
COC(=O)[C@]1(c2ccccc2)C[C@@H]1CN1[C@@H]2CC[C@H]1C[C@@](O)(c1ccc(Cl)cc1)C2	7.23	7.36	1.3	–
O=C(CCCc1ccccc1)OC(CCCN1CCC(O)(c2ccc(Cl)cc2)CC1)c1ccc(F)cc1 (racemic)	9.01	8.27	0.18	–
COC(=O)[C@@]1(c2ccccc2)C[C@H]1CN1[C@@H]2CC[C@H]1C[C@@](O)(c1ccc(Cl)cc1)C2	7.60	6.28	0.05	Activity [2]: Active; Activity [3]: Active; Activity (PC-3): Active; Activity [4]: Active; Activity [6]: Active; pEC50 [13]: 5.64; Activity [9]: Active; Activity (LNCaP): Active; Activity [10]: Active; Activity [11]: Active; Alpha max [14]: 0.4
COC(=O)[C@@]1(c2ccccc2)C[C@H]1CN1CCC(O)(c2ccc(Cl)cc2)CC1	7.63	8.25	–	–
O=C(CCCN1CCC(O)(c2ccc(Cl)cc2)CC1)c1ccc(F)cc1 [HALOPERIDOL]	7.80	–	–	–

— ChEMBL document CHEMBL1772975, “Novel potent and selective σ ligands: evaluation of their agonist and antagonist properties” (J Med Chem, 2011)
